Experimental findings from ChEMBL document CHEMBL4622886, “Leucinostatins from Ophiocordyceps spp. and Purpureocillium spp. Demonstrate Selective Antiproliferative Effects in Cells Representing the Luminal Androgen Receptor Subtype of Triple Negative Breast Cancer” (2020) are described below.

The source made the active and inactive calls. The calls are words filed in the database; no cut-off is given here. Numbered stars: 1 amine (or outer) side, 2 acyl side, 3 side chain; on linkers, the order of the positions; unused ones are H or OH. Square brackets hold non-standard residues; d marks the D form. Peptide text beside a SMILES is read from it. * marks the point of attachment. X1 = CCC(=O)C[C@@H](O)C[C@@H](C)C[C@H](N[*:1])C(=O)[*:2]; X2 = CCC(=O)/C=C/C[C@@H](C)C[C@H](N[*:1])C(=O)[*:2]; Hexenoyl(2E,4S-Me) = CC[C@H](C)/C=C/C(=O)*; Leu(3R-OH) = CC(C)[C@@H](O)[C@H](N)C(=O)O; Pro(4S-Me) = C[C@@H]1CN[C@H](C(=O)O)C1; NH((S)CH(CH3)CH2NHMe) = CNC[C@H](C)N*; Aib = CC(C)(N)C(=O)O; βAla = NCCC(=O)O

A word on the inhibition: it is the relative decrease from the control value, in per cent. As usually defined, the GI50 is the concentration giving 50% growth inhibition.

The subject of assay [1] is MDA-MB-453. The assay can be described thus: Antiproliferative activity against human MDA-MB-453 cells at 0.01 to 100 nM incubated for 48 hrs by sulforhodamine B assay. Type of assay: functional, cell-based. The method in brief: (§1)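 IMEM with 5% FBS and 0.3% gentamicin; cells used within 4 months of thaw. After seeding at set densities and adhering, cells got compound or DMSO vehicle for 48 h, then were fixed and SRB-stained, with A560 read. GI50 (50% proliferation inhibition vs vehicle) came from non-linear regression of concentration-response curves; three independent experiments, each in triplicate.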
On the technique in general: In SRB staining, fixed cells bind dye roughly in proportion to their protein.

Assay [2] relates to SUM185PE. The assay can be described thus: Antiproliferative activity against human SUM185PE cells at 0.01 to 100 nM incubated for 48 hrs by sulforhodamine B assay. The assay is classed as functional, cell-based. The procedure, abridged:
as §1

For assay [3], the target named is T1, mTORC1 (Homo sapiens) (UniProt P42345+Q8N122+Q9BVC4). The assay can be described thus: Inhibition of mTORC1 signalling in human MDA-MB-453 cells assessed as induction of AKT phosphorylation at S473 residue at 100 nM measured within 18 hrs by immunoblot analysis relative to control. The assay is classed as cell-based. The procedure, abridged: (§2)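 Cells were exposed to 100 nM compound or DMSO for 2, 6 or 18 h, then scraped and lysed with PMSF, Na3VO4 and protease inhibitors. Lysate (10 μg protein) ran on 10% Bis-Tris SDS-PAGE and went to PVDF. Blots were probed 1:1000 for phospho and total AKT (S473), S6K (T389), RPS6 (S235/236) and 4E-BP1 (T37/46), plus GAPDH. IRDye secondaries; infrared imaging; two independent experiments.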
On the technique in general: A western blot detects proteins with antibodies after separation by electrophoresis.

Assay [4] concerns the target T1, mTORC1 (Homo sapiens). As to the kind of experiment: Inhibition of mTORC1 signalling in human MDA-MB-453 cells assessed as reduction in RPS6 phosphorylation at S235/236 residue at 100 nM measured at 6 hrs by immunoblot analysis relative to control. Type of assay: cell-based. The procedure, abridged: as §2
In assay [5] the test system is MDA-MB-231. As to the kind of experiment: Antiproliferative activity against human MDA-MB-231 cells up to 100 nM incubated for 48 hrs by sulforhodamine B assay. The assay is classed as functional, cell-based. The method in brief: as §1
The subject of assay [6] is MDA-MB-453. As to the kind of experiment: Antiproliferative activity against human MDA-MB-453 cells at > 1 uM incubated for 48 hrs by sulforhodamine B assay. Type of assay: functional, cell-based. The method in brief: as §1
In assay [7] the test system is HCC1806. The assay can be described thus: Antiproliferative activity against human HCC1806 cells up to 100 nM incubated for 48 hrs by sulforhodamine B assay. The assay is classed as functional, cell-based. The method in brief: (§3)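 Cells (RPMI-1640 with 5% FBS, 0.5% gentamicin; used within 4 months of thaw) were seeded at set densities, allowed to adhere, then treated 48 h with compound or DMSO vehicle. Cells were fixed and SRB-stained, with absorbance read at 560 nm. GI50 vs vehicle was taken by non-linear regression; three independent experiments, each in triplicate.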

In assay [8] the test system is HCC1937. The assay can be described thus: Antiproliferative activity against human HCC1937 cells at >1 uM incubated for 48 hrs by sulforhodamine B assay. Type of assay: functional, cell-based. The method in brief:
as §3

Assay [9] concerns the target T1, mTORC1 (Homo sapiens). As to the kind of experiment: Inhibition of mTORC1 signalling in human MDA-MB-231 cells assessed as reduction in 4E-BP1 phosphorylation at T37/46 residue at 100 nM measured after 2 hrs by immunoblot analysis. The assay is classed as cell-based. The method in brief:
as §2

In assay [10] the test system is MDA-MB-231. As to the kind of experiment: Antiproliferative activity against human MDA-MB-231 cells at > 1 uM incubated for 48 hrs by sulforhodamine B assay. The assay is classed as functional, cell-based. The procedure, abridged:
as §1

Assay [11] concerns the target T1, mTORC1 (Homo sapiens). The assay can be described thus: Inhibition of mTORC1 signalling in human MDA-MB-231 cells assessed as induction of AKT phosphorylation at S473 residue at 100 nM measured within 18 hrs by immunoblot analysis relative to control. Type of assay: cell-based. The procedure, abridged:
as §2

For assay [12], the target named is T1, mTORC1 (Homo sapiens). The assay can be described thus: Inhibition of mTORC1 signalling in human MDA-MB-231 cells assessed as reduction in RPS6 phosphorylation at S235/236 residue at 100 nM measured after 2 to 18 hrs by immunoblot analysis relative to control. The assay is classed as cell-based. The method in brief: as §2
Assay [13] concerns SUM185PE. The assay can be described thus: Antiproliferative activity against human SUM185PE cells at 1 to 100 nM incubated for 48 hrs by sulforhodamine B assay. Type of assay: functional, cell-based. The procedure, abridged:
as §1

Assay [14] addresses T1, mTORC1 (Homo sapiens). The assay can be described thus: Inhibition of mTORC1 signalling in human MDA-MB-453 cells assessed as reduction in ribosomal protein S6 kinase phosphorylation at T389 residue at 100 nM measured within 2 hrs by immunoblot analysis relative to control. The assay is classed as cell-based. The method in brief:
as §2

The subject of assay [15] is HCC1806. As to the kind of experiment: Antiproliferative activity against human HCC1806 cells at >1 uM incubated for 48 hrs by sulforhodamine B assay. Type of assay: functional, cell-based. The procedure, abridged: as §3
Assay [16] deals with HCC1937. The assay can be described thus: Antiproliferative activity against human HCC1937 cells up to 100 nM incubated for 48 hrs by sulforhodamine B assay. Type of assay: functional, cell-based. The method in brief:
as §3

Assay [17] addresses T1, mTORC1 (Homo sapiens). As to the kind of experiment: Inhibition of mTORC1 signalling in human MDA-MB-453 cells assessed as reduction in RPS6 phosphorylation at S235/236 residue at 100 nM measured at 2 hrs by immunoblot analysis. Type of assay: cell-based. The procedure, abridged: as §2
For assay [18], the target named is T1, mTORC1 (Homo sapiens). The assay can be described thus: Inhibition of mTORC1 signalling in human MDA-MB-453 cells assessed as reduction in 4E-BP1 phosphorylation at T37/46 residue at 100 nM measured after 2 hrs by immunoblot analysis. Type of assay: cell-based. The procedure, abridged: as §2
The target in assay [19] is T1, mTORC1 (Homo sapiens). As to the kind of experiment: Inhibition of mTORC1 signalling in human MDA-MB-231 cells assessed as reduction in ribosomal protein S6 kinase phosphorylation at T389 residue at 100 nM measured after 2 to 18 hrs by immunoblot analysis relative to control. Type of assay: cell-based. The procedure, abridged: as §2
The subject of assay [20] is MDA-MB-453. The assay can be described thus: Antiproliferative activity against human MDA-MB-453 cells at 1 to 100 nM incubated for 48 hrs by sulforhodamine B assay. The assay is classed as functional, cell-based. The method in brief:
as §1

Assay [21] has as its system BT-549. As to the kind of experiment: Antiproliferative activity against human BT549 cells up to 100 nM incubated for 48 hrs by sulforhodamine B assay. Type of assay: functional, cell-based. The method in brief: as §3
The test system of assay [22] is BT-549. The assay can be described thus: Antiproliferative activity against human BT549 cells at >1 uM incubated for 48 hrs by sulforhodamine B assay. Type of assay: functional, cell-based. The procedure, abridged: as §3
Assay [23] concerns MDA-MB-453. The assay can be described thus: Antiproliferative activity against human MDA-MB-453 cells incubated for 48 hrs by sulforhodamine B assay. Type of assay: functional. The note with it: MDA-MB-453, 48 h. The procedure, abridged:
as §1

In assay [24] the test system is MDA-MB-231. The assay can be described thus: Antiproliferative activity against human MDA-MB-231 cells incubated for 48 hrs by sulforhodamine B assay. The assay is classed as functional. The note with it: MDA-MB-231, 48 h. The method in brief:
as §1

Assay [25] has as its system SUM185PE. The assay can be described thus: Antiproliferative activity against human SUM185PE cells incubated for 48 hrs by sulforhodamine B assay. The assay is classed as functional. The method in brief: as §1
Assay [26] concerns the target T1, mTORC1 (Homo sapiens). The note with it: MDA-MB-231, 10 nM.
Assay [27] addresses T1, mTORC1 (Homo sapiens). Conditions: MDA-MB-453, 10 nM.

T1 sequence (Q8N122 whole entry, looked up, other chains not shown): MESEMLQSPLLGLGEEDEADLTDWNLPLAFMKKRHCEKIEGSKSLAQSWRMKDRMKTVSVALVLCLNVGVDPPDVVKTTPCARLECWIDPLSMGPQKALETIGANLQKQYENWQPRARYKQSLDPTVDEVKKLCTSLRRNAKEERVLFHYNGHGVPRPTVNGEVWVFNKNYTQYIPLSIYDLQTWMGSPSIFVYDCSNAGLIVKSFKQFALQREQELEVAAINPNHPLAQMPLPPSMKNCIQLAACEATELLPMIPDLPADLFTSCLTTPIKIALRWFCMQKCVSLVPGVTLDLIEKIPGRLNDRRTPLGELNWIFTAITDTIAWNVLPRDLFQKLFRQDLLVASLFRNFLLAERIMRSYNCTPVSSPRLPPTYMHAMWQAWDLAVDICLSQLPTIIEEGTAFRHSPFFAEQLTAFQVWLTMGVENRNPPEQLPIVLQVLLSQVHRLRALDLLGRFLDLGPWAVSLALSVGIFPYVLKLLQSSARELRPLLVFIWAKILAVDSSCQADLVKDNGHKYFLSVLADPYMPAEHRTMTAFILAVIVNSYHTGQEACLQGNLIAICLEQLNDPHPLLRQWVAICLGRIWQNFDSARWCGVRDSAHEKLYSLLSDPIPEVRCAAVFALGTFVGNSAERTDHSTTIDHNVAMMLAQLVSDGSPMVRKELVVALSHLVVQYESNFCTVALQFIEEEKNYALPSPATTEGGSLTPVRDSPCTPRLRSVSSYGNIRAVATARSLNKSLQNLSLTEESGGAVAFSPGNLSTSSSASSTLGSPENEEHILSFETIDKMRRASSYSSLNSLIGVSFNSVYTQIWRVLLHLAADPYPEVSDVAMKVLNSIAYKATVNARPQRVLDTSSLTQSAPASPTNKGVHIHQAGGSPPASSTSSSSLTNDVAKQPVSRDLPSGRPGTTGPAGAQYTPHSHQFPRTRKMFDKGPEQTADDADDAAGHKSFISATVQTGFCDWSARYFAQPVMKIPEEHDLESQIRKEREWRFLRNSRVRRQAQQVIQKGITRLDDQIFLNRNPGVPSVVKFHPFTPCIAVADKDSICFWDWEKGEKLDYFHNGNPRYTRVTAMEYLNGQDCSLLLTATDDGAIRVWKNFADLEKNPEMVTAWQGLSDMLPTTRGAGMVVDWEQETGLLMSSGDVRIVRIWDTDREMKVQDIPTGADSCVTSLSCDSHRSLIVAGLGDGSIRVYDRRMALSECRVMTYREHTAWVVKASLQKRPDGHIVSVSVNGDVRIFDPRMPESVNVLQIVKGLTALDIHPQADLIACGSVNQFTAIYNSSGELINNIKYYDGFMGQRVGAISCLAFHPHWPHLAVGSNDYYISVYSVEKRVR
T1 sequence (Q9BVC4 whole entry, looked up, other chains not shown): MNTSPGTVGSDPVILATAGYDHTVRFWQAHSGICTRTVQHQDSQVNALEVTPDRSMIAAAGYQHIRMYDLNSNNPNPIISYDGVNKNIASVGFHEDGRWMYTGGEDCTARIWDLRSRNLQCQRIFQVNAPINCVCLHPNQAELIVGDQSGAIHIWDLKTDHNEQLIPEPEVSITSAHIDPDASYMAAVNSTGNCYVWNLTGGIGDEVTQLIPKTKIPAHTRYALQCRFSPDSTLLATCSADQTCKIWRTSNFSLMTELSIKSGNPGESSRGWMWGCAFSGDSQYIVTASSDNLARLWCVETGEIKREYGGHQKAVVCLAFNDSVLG

On to `CCC(=O)C[C@@H](O)C[C@@H](C)C[C@H](NC(=O)[C@@H]1C[C@H](C)CN1C(=O)/C=C/[C@@H](C)CC)C(=O)N[C@H](C(=O)NC(C)(C)C(=O)N[C@@H](CC(C)C)C(=O)N[C@@H](CC(C)C)C(=O)NC(C)(C)C(=O)NC(C)(C)C(=O)NCCC(=O)N[C@@H](C)CNC)[C@H](O)C(C)C` ({Hexenoyl(2E,4S-Me)}-[Pro(4S-Me)][X1][Leu(3R-OH)][Aib]LL[Aib][Aib][βAla]-{NH((S)CH(CH3)CH2NHMe)}), for which the inhibition result in assay [1], in assay [2], in assay [3], in assay [17] and in [18] was “Active” in each case. In addition, the inhibition in assay [4] and in assay [14] was 100% throughout. Moreover, the outcome in [5], in [7], in assay [16] and in [21] was inactive. The result in assay [6], in [8], in assay [10], in [13], in assay [15] and in assay [20] was Active. In assay [22], the outcome was Active. For the same compound, the inhibition result in assay [9], in assay [11], in assay [12] and in assay [19] was “inactive” in each case.
With `CCC(=O)/C=C/C[C@@H](C)C[C@H](NC(=O)[C@@H]1C[C@H](C)CN1C(=O)/C=C/[C@@H](C)CC)C(=O)N[C@H](C(=O)NC(C)(C)C(=O)N[C@@H](CC(C)C)C(=O)N[C@@H](CC(C)C)C(=O)NC(C)(C)C(=O)NC(C)(C)C(=O)NCCC(=O)N[C@@H](C)CNC)[C@H](O)C(C)C` ({Hexenoyl(2E,4S-Me)}-[Pro(4S-Me)][X2][Leu(3R-OH)][Aib]LL[Aib][Aib][βAla]-{NH((S)CH(CH3)CH2NHMe)}), the outcome in assay [5], in assay [7], in assay [16] and in assay [21] was inactive. In addition, the concentration for 50% growth inhibition (GI50) in assay [23] was 4 nM; in assay [24] it was greater than 100 nM; in assay [25], 2.2 nM. Also, the outcome in assay [6], in [8], in assay [10], in [13], in assay [15] and in [20] was Active. Also, the outcome in assay [22] was Active.
As for `CO[C@H]1C[C@@H]2CC[C@@H](C)[C@@](O)(O2)C(=O)C(=O)N2CCCC[C@H]2C(=O)O[C@H]([C@H](C)C[C@@H]2CC[C@@H](O)[C@H](OC)C2)CC(=O)[C@H](C)/C=C(\C)[C@@H](O)[C@@H](OC)C(=O)[C@H](C)C[C@H](C)/C=C/C=C/C=C/1C` [SIROLIMUS], the inhibition entry in assay [26] and in assay [27] was “Active” each time. Besides, the GI50 was 0.05 nM in assay [23], greater than 100 nM in [24] and 0.04 nM in assay [25].
